In brackets after ≈: the same amount, converted by molar mass.
Experiments:
CYP2D6 = CYP2D6 (Homo sapiens, UniProt P10635); experiment: Inhibition of human recombinant CYP2D6 expressed in baculovirus infected insect cells using EOMCC as substrate at 10 uM in presence of NADPH by fluorimetric analysis relative to control; type: ADME; details: probe EOMCC
[1] = Metabolic stability in human liver microsomes assessed as parent compound remaining after 60 mins by LC-MS analysis relative to control; type: ADME, Microsome; details: read-out: Stability
CYP2C9 = CYP2C9 (Homo sapiens, UniProt P11712); experiment: Inhibition of human recombinant CYP2C9 expressed in baculovirus infected insect cells using OOMR as substrate at 10 uM in presence of NADPH by fluorimetric analysis relative to control; type: ADME; details: probe OOMR
[2] = Drug metabolism in RjOrl:Swiss CD-1 mouse assessed as ratio of compound to N-(4-(4-(4-Fluorophenyl)-2-(methylsulfinyl)-1H-imidazol-5-yl)pyridin-2-yl)cyclopropanecarboxamide metabolite level at 10 mg/kg, iv administered as single dose measured after 10 mins by LC-MS analysis; type: ADME, organism-based; details: in vivo
How it was run: (§1)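 Adult male RjOrl:Swiss CD-1 mice got one intravenous dose of 10 mg/kg. Plasma was sampled at 10, 30 and 120 min. After the last sample the mice were sacrificed and brains dissected. Blood and brain samples were prepared and analysed by LC-MS for parent and sulfoxide metabolite; brain levels reported as ng/g.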

[3] = target: T1, Glycogen synthase kinase-3 beta (Homo sapiens, UniProt P49841); experiment: Competitive inhibition of human recombinant full length GSK3beta using YRRAAVPPSPSLSRHSSPHQ(pS)EDEEE as substrate preincubated with enzyme for 10 mins followed by substrate and 100 uM ATP addition measured after 60 mins by ADP-Glo luminescence assay
How it was run: (§2)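 Recombinant human GSK3β at 0.58 ng/µL with 0.2 µg/µL substrate G50-58; ATP at 25 µM, 100 µM or 500 µM, each as its line states. Compounds in serial dilutions were preincubated with kinase for 10 min at rt. Substrate/ATP was then added and the reaction ran 60 min at rt. ADP-Glo reagent 60 min, detection reagent 30 min, then luminescence read (500 ms integration).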

[4] = target: T1, Glycogen synthase kinase-3 beta; experiment: Competitive inhibition of human recombinant full length GSK3beta using YRRAAVPPSPSLSRHSSPHQ(pS)EDEEE as substrate preincubated with enzyme for 10 mins followed by substrate and 25 uM ATP addition measured after 60 mins by ADP-Glo luminescence assay
How it was run: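 Compounds in serial dilutions were preincubated with kinase for 10 min at rt. Substrate/ATP was then added and the reaction ran 60 min at rt. ADP-Glo reagent 60 min, detection reagent 30 min, then luminescence read (500 ms integration).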

Cytochrome P450 2C19 = Cytochrome P450 2C19 (Homo sapiens, UniProt P33261); experiment: Inhibition of human recombinant CYP2C19 expressed in baculovirus infected insect cells using EOMCC as substrate in presence of NADPH by fluorimetric analysis relative to control; type: ADME; details: recombinant enzyme
Blood = experiment: Inhibition of LPS-induced TNFalpha production in human whole blood preincubated with compound for 15 mins followed by LPS addition measured after 2.5 hrs by ELISA; type: functional, tissue-based
CYP1A2 = CYP1A2 (Homo sapiens, UniProt P05177); experiment: Inhibition of human recombinant CYP1A2 expressed in baculovirus infected insect cells using 3-cyano-7-ethoxycoumarin as substrate at 10 uM in presence of NADPH by fluorimetric analysis relative to control; type: ADME; details: probe 3-cyano-7-ethoxycoumarin
[5] = Metabolic stability in human liver microsomes assessed as parent compound remaining after 30 mins by LC-MS analysis relative to control; type: ADME, Microsome; details: read-out: Stability
CYP3A4 = CYP3A4 (Homo sapiens, UniProt P08684); experiment: Inhibition of human recombinant CYP3A4 expressed in baculovirus infected insect cells using BOMR as substrate at 10 uM in presence of NADPH by fluorimetric analysis relative to control; type: ADME; details: probe BOMR
[6] = Metabolic stability in human liver microsomes assessed as parent compound remaining after 10 mins by LC-MS analysis relative to control; type: ADME, Microsome; details: read-out: Stability
[7] = Drug metabolism in human liver microsomes assessed as N-(4-(4-(4-Fluorophenyl)-2-(methylsulfinyl)-1H-imidazol-5-yl)pyridin-2-yl)cyclopropanecarboxamide metabolite formation by measuring half life by LC-MS analysis; type: ADME, Microsome
How it was run: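 Incubation with human liver microsomes for up to 4 h. Remaining parent and sulfoxide metabolite formation were followed over time, giving a half-life for the oxidation.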

[8] = Metabolic stability in human liver microsomes assessed as parent compound remaining after 240 mins by LC-MS analysis relative to control; type: ADME, Microsome; details: read-out: Stability
[9] = Drug metabolism in RjOrl:Swiss CD-1 mouse at 10 mg/kg, iv administered as single dose measured after 2 hrs by LC-MS relative to control; type: ADME, organism-based; details: in vivo; how it was run: as §1
[10] = Metabolic stability in human liver microsomes assessed as parent compound remaining after 180 mins by LC-MS analysis relative to control; type: ADME, Microsome; details: read-out: Stability
[11] = target: Glycogen synthase kinase-3 alpha (Homo sapiens, UniProt P49840); experiment: Inhibition of human recombinant full length GSK3alpha using YRRAAVPPSPSLSRHSSPHQ(pS)EDEEE as substrate preincubated with enzyme for 10 mins followed by substrate and 25 uM ATP addition measured after 60 mins by ADP-Glo luminescence assay
How it was run: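 Recombinant human GSK3α at 0.50 ng/µL, 25 µM ATP, 0.2 µg/µL substrate G50-58, serial compound dilutions. Kinase was preincubated with compound 10 min at rt, then run 60 min at rt after substrate/ATP addition. ADP-Glo reagent 60 min, detection reagent 30 min, luminescence read. Uninhibited-kinase and ATP/substrate-only controls were included.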

[12] = Metabolic stability in human liver microsomes assessed as parent compound remaining after 120 mins by LC-MS analysis relative to control; type: ADME, Microsome; details: read-out: Stability
[13] = target: T1, Glycogen synthase kinase-3 beta; experiment: Competitive inhibition of human recombinant full length GSK3beta using YRRAAVPPSPSLSRHSSPHQ(pS)EDEEE as substrate preincubated with enzyme for 10 mins followed by substrate and 500 uM ATP addition measured after 60 mins by ADP-Glo luminescence assay; how it was run: as §2
hERG (KCNH2) = hERG (KCNH2) (Homo sapiens, UniProt Q12809); experiment: Inhibition of tracer Red binding to human ERG expressed in membranes at 10 uM after 4 hrs by fluorescence polarization assay relative to control; details: membranes expressing human ERG, probe tracer Red
[14] = Solubility of the compound in PBS buffer at pH 7.8 after 1 hr by HPLC analysis; type: physicochemical
[15] = Metabolic stability in human liver microsomes assessed as parent compound remaining after 20 mins by LC-MS analysis relative to control; type: ADME, Microsome; details: read-out: Stability
[16] = target: Mitogen-activated protein kinase 14 (Homo sapiens, UniProt Q16539); experiment: Inhibition of p38alpha MAPK (unknown origin) using ATF-2 as substrate after 1 hr by ELISA
Chain of Mitogen-activated protein kinase 14 (Q16539 whole entry): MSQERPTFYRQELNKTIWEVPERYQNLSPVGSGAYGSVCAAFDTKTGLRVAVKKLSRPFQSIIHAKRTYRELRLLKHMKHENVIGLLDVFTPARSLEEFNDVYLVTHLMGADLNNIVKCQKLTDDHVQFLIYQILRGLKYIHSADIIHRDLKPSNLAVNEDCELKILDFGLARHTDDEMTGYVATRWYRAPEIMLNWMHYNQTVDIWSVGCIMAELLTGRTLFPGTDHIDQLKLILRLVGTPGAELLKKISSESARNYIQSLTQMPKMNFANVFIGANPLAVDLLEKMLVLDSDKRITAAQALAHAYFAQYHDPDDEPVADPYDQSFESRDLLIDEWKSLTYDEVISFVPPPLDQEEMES

T1 sequence (P49841 whole entry): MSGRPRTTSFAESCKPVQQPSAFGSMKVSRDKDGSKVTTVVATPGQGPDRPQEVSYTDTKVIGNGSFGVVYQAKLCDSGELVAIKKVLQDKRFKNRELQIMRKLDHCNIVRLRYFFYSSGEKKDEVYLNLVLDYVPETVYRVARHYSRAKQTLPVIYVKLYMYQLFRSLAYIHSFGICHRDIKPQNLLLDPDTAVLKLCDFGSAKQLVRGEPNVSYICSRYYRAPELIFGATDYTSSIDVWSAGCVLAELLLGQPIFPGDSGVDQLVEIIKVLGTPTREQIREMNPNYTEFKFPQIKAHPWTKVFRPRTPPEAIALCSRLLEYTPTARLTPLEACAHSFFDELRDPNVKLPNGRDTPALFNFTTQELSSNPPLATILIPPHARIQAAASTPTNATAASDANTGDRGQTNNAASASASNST
Chain of hERG (KCNH2) (Q12809 whole entry): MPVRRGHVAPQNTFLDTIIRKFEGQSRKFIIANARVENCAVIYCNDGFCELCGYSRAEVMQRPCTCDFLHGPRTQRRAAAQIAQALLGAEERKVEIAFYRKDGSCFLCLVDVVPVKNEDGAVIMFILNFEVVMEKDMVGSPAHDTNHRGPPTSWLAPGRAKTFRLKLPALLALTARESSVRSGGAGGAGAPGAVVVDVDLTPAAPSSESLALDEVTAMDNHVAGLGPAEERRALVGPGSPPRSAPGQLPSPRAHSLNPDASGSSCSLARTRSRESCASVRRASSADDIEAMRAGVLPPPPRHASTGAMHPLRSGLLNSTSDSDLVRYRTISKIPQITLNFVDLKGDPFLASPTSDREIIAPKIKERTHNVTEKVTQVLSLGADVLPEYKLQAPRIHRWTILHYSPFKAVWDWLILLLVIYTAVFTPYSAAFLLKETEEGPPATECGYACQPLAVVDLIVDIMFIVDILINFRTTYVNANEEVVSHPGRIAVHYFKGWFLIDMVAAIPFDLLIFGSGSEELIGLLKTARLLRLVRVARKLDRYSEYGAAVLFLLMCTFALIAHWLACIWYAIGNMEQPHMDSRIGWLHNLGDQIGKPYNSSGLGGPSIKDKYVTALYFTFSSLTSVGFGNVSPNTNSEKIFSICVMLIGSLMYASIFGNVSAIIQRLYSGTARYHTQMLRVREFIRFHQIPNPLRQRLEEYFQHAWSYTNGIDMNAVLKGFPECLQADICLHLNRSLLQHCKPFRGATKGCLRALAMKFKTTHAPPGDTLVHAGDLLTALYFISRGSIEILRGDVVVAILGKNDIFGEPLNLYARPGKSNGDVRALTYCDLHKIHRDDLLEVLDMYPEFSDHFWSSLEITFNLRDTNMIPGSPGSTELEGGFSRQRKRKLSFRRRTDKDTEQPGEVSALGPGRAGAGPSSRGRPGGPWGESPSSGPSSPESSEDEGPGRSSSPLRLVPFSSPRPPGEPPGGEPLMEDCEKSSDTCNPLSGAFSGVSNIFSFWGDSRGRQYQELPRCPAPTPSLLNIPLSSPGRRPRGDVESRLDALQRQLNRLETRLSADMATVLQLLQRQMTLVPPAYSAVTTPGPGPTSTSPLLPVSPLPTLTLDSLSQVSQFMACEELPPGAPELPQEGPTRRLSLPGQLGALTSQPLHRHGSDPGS
Chain of Glycogen synthase kinase-3 alpha (P49840 whole entry): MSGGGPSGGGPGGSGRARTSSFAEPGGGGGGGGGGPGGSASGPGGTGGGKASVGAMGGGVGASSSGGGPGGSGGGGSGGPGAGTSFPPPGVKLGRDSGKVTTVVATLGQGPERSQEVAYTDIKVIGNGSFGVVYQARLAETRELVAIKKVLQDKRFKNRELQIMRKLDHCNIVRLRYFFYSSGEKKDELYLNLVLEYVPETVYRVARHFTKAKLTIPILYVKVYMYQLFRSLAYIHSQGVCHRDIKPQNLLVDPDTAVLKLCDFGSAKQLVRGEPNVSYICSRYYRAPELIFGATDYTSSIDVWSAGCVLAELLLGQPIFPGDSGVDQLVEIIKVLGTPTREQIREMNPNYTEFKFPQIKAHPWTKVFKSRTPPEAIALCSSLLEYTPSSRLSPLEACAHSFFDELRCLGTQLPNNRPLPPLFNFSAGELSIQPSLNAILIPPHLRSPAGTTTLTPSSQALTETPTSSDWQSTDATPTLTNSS
Chain of Cytochrome P450 2C19 (P33261 whole entry): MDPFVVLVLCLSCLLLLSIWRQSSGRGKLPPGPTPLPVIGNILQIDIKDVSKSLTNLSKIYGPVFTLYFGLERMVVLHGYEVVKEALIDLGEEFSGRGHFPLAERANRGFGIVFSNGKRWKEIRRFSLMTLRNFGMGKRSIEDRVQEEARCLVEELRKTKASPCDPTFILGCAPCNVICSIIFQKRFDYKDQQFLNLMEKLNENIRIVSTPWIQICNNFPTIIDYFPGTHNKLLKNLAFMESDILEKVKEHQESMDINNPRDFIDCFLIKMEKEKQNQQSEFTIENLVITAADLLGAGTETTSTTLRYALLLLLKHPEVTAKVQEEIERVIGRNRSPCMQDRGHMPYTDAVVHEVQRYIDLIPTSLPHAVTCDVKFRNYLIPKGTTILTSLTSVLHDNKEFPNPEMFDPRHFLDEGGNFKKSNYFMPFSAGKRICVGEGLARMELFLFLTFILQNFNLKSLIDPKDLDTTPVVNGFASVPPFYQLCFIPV
Chain of CYP2D6 (P10635 whole entry): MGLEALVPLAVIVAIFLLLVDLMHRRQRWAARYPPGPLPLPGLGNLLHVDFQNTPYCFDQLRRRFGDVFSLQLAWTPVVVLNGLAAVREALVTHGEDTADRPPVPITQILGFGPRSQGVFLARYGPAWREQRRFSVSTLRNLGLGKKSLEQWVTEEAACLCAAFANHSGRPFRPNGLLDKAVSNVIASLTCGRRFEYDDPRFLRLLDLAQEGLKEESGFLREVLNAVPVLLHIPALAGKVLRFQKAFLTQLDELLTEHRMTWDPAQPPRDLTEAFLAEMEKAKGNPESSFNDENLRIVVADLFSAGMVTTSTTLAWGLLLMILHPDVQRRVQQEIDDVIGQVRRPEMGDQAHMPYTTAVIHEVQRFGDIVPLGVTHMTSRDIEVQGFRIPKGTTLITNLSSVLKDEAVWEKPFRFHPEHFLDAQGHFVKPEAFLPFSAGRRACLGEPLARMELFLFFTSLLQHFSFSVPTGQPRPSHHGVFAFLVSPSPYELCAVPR
Chain of CYP1A2 (P05177 whole entry): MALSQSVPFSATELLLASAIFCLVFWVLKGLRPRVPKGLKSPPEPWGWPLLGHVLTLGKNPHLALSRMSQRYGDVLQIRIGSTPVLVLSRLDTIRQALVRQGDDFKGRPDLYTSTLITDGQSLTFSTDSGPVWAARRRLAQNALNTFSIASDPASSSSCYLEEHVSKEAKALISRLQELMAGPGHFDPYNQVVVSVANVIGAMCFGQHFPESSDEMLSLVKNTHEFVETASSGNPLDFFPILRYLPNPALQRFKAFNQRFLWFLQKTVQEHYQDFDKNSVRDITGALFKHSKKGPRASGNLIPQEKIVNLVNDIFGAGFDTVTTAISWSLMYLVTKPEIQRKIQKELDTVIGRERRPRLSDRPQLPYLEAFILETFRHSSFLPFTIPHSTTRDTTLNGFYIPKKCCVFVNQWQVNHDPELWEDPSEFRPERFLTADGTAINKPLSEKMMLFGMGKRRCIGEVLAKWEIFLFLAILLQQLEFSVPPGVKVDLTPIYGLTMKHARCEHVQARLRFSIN
Chain of CYP3A4 (P08684 whole entry): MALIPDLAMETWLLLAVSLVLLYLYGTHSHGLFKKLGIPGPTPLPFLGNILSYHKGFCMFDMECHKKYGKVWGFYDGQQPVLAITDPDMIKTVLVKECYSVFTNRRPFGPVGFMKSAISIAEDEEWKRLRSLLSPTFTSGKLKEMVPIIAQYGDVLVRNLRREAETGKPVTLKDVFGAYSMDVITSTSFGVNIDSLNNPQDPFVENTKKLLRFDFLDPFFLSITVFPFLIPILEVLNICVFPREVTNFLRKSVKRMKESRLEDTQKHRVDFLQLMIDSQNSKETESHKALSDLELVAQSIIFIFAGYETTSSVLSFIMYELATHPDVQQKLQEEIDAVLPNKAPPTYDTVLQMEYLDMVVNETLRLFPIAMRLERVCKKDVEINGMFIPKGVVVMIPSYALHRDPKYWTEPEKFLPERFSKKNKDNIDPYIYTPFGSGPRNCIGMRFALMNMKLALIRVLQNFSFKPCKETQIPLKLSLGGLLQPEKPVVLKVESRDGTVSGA
Chain of CYP2C9 (P11712 whole entry): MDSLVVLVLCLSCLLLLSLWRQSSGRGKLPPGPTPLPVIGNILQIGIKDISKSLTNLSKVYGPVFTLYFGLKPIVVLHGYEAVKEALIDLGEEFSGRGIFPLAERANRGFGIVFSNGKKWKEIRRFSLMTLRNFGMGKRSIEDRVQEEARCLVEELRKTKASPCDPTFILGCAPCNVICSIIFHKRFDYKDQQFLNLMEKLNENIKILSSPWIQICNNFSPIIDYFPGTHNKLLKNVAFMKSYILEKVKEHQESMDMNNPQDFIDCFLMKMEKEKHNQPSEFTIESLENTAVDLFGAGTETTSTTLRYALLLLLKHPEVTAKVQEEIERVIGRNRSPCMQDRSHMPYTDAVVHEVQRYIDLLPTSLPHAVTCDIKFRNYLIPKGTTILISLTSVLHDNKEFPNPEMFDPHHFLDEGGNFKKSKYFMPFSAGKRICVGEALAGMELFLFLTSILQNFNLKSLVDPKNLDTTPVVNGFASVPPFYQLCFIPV

Compound `CSc1nc(-c2ccc(F)cc2)c(-c2ccnc(NC(=O)C3CC3)c2)[nH]1` has an inhibition at 10 µM (CYP2D6) of 14.6%, a remaining at 1 h [1] of 81.8% and an inhibition at 10 µM (CYP2C9) of 77.7%. For the same compound, the Ratio [2] was 0.5, the IC50 [3] was 174 nM and the IC50 [4] was 18.5 to 40 nM. The “inhibition (INH)” value (Cytochrome P450 2C19) was 56.1%, the IC50 (Blood) was 541 nM and the inhibition at 10 µM (CYP1A2) was 88.4%. For the same compound, the remaining at 0.5 h [5] was 89.6%, the inhibition at 10 µM (CYP3A4) was 75.6% and the remaining at 10 min [6] was 98.8%. For the same compound, the t1/2 [7] was 3.17 h, the remaining at 4 h [8] was 44% and the Drug metabolism [9] was “Metabolite_Detected”. For the same compound, the remaining at 3 h [10] was 52.1%, the IC50 [11] was 300 nM and the remaining at 2 h [12] was 65.9%. For the same compound, the IC50 [13] was 423 nM, the inhibition at 4 h, 10 µM (hERG (KCNH2)) was 30.1% and the solubility at 1 h [14] was 51 µg/mL (≈ 138 µM). It also gave a remaining at 20 min [15] of 97.9% and an IC50 [16] of 24 nM.
